Results from different studies.
Mode: inhibitor
rep main protease: Replicase polyprotein 1ab, main protease (rep, Severe acute respiratory syndrome coronavirus 2, UniProt P0DTD1)
rep papain-like protease: Replicase polyprotein 1ab, papain-like protease (rep, Severe acute respiratory syndrome coronavirus 2, UniProt P0DTD1)
rep methyltransferase: Replicase polyprotein 1ab, methyltransferase (rep, Severe acute respiratory syndrome coronavirus 2, UniProt P0DTD1)

O=C1c2ccccc2NC(c2cc(Br)ccc2O)N1N=Cc1cc(Br)ccc1O (stereo not drawn)  IC50 (rep main protease; enzyme activity in cells): > 40 µM
COC(=O)N[C@H](C(=O)N[C@@H](Cc1ccccc1)[C@@H](O)CN(Cc1ccc(-c2ccccn2)cc1)NC(=O)[C@@H](NC(=O)OC)C(C)(C)C)C(C)(C)C  IC50 (rep main protease; enzyme activity, luciferase): > 240 µM
O=C(CC1Sc2ncnn2C1=O)Nc1ccc(Br)cc1 (stereo not drawn)  IC50 (rep main protease; enzyme activity, fluorescence): > 20 µM
O=C1c2ccccc2NC(c2cc([N+](=O)[O-])ccc2O)N1N=Cc1cc([N+](=O)[O-])ccc1O (stereo not drawn)  IC50 (rep main protease; enzyme activity in cells): > 40 µM
CN(C)[C@@H]1C(O)=C(C(N)=O)C(=O)[C@@]2(O)C(O)=C3C(=O)c4c(O)cccc4[C@@](C)(O)[C@H]3[C@H](O)[C@@H]12  IC50 (rep main protease; enzyme activity, luciferase): > 240 µM
Cc1cccc2c3c(ccc12)C1=C(C(=O)C3=O)[C@@H](C)CO1  IC50 (rep papain-like protease; enzyme activity, FRET; pH 7.5): 33 µM
Cc1c(O)cccc1C(=O)N[C@@H](CSc1ccccc1)[C@H](O)CN1C[C@H]2CCCC[C@H]2C[C@H]1C(=O)NC(C)(C)C  IC50 (rep main protease; enzyme activity in cells): > 10 µM
NC(Cc1cc(O)c(O)cc1O)C(=O)O (racemic)  IC50 (rep main protease; enzyme activity): > 20 µM
CCOc1nc2cccc(C(=O)O)c2n1Cc1ccc(-c2ccccc2-c2nnn[nH]2)cc1  IC50 (rep main protease; enzyme activity): > 240 µM
COc1ccc(-c2nc(NC(=O)c3ccc(C)c(F)c3)n[nH]2)cc1OC  IC50 (rep main protease; enzyme activity): 0.47 µM
CC(=O)N[C@@H](CS)C(=O)O  IC50 (rep papain-like protease; enzyme activity): > 150 µM
CCOc1nc2cccc(C(=O)OC(C)OC(=O)OC3CCCCC3)c2n1Cc1ccc(-c2ccccc2-c2nn[nH]n2)cc1 (stereo not drawn)  IC50 (rep methyltransferase; enzyme activity): 30 µM
CC(=O)O/N=C1/C(=O)N(Cc2cc(Cl)ccc2Cl)c2ccc(Cl)cc21  IC50 (rep main protease; enzyme activity): 17.9 µM
c1ccc(-c2nc(N3CCOCC3)[s+]n2-c2ccccc2)cc1  IC50 (rep main protease; enzyme activity): 0.328 µM
O=C(O)c1nnn(-c2nccs2)c1-c1ccc2c(c1)OCO2  IC50 (rep methyltransferase; enzyme activity): 55.8 µM
O=C(Cn1nnc2ccccc21)Nc1ccccc1N1CCc2sccc2C1  IC50 (rep main protease; enzyme activity, FRET): > 100 µM
CCCCCCCCOc1ccccc1C(=O)Nc1ccc(C(=O)OCC[N+](C)(CC)CC)cc1  IC50 (rep methyltransferase; enzyme activity): 39.3 µM
O=c1[nH]nc(Sc2ncc([N+](=O)[O-])s2)n1-c1ccc2c(c1)OCCO2  IC50 (rep main protease; enzyme activity): 0.3 µM
Oc1ccc(O)cc1  IC50 (rep methyltransferase; enzyme activity): 12.2 µM
Nc1nc2nc[nH]c2c(=S)[nH]1  IC50 (rep papain-like protease; enzyme activity, FRET; pH 7.5): > 60 µM
COc1cc(C[C@@H](C)[C@@H](C)Cc2cc(O)c(OC)c(OC)c2)cc(O)c1OC  IC50 (rep main protease; enzyme activity, FRET): 3.07 µM
O=C(NC[C@@H]1c2ccccc2CCN1C(=O)/C=C/c1cn[nH]c1)c1cncc2ccc(F)cc12  IC50 (rep main protease; enzyme activity): 18.7 µM
COc1cc(C[C@@H](C)[C@@H](C)Cc2ccc(O)c(OC)c2)ccc1O  IC50 (rep papain-like protease; enzyme activity, FRET): 4.24 µM
O=C(Oc1cncc(Cl)c1)c1cc2c(Cl)cc(Cl)cc2[nH]1  IC50 (rep main protease; enzyme activity): 0.0233 µM
CC1(C)CC(=O)c2c(oc3c(Cl)cc(NS(=O)(=O)c4ccc5ccccc5c4)cc23)C1  IC50 (rep methyltransferase; enzyme activity): 87 µM
Cc1coc2c1C(=O)C(=O)c1c-2ccc2c1CCCC2(C)C  IC50 (rep papain-like protease; enzyme activity, FRET; pH 7.5): 15.3 µM
CC(C)C[C@H](NC(=O)OCc1ccccc1)C(=O)N(C)N(C#N)CCC(N)=O  IC50 (rep main protease; enzyme activity): 1.45 µM
O=C(NCCCNc1nc(Nc2cccc(NC(=O)N3CCCC3)c2)ncc1I)c1cccs1  IC50 (rep main protease; enzyme activity): 8.7 µM
CCCCCC/C=C\CCCCCCCCCc1cc(O)cc(O)c1  IC50 (rep main protease; enzyme activity; with preincubation): > 100 µM
Cc1cccc(C)c1OCC(=O)N[C@@H](Cc1ccccc1)[C@@H](O)C[C@H](Cc1ccccc1)NC(=O)[C@H](C(C)C)N1CCCNC1=O  IC50 (rep main protease; enzyme activity, luciferase): > 240 µM
CN1CCN(C(=O)c2ccc(-c3ccc4c(C=O)c(O)ccc4c3)s2)CC1  IC50 (rep main protease; enzyme activity): 1.3 µM
CC(C)=CCOc1ccc(/C=C/C(=O)c2ccc(OCC=C(C)C)cc2OCC(=O)O)cc1  IC50 (rep methyltransferase; enzyme activity): 37.6 µM
C[S+]([O-])CCCCN=C=S (stereo not drawn)  IC50 (rep main protease; enzyme activity): 5.5 µM
Cc1nn(-c2ccc(Cl)cc2)c2c1C(c1ccc(Cl)c(Cl)c1)C(C#N)=C(N)O2 (stereo not drawn)  IC50 (rep main protease; enzyme activity): 100 µM
CCOc1ccc(Nc2nc(-c3c(C)nc4ccccn34)cs2)cc1  IC50 (rep main protease; enzyme activity): 5.05 µM
O=C1c2ccccc2NC(c2cc(Cl)ccc2O)N1N=Cc1cc(Cl)ccc1O (stereo not drawn)  IC50 (rep main protease; enzyme activity in cells): 10 µM
Cc1ccc2[nH]ncc2c1C(=O)NC[C@H]1Cc2ccccc2CN1C(=O)C[C@H](C)c1ccco1  IC50 (rep main protease; enzyme activity): 56.9 µM
C=C(c1ccc(C(=O)O)cc1)c1cc2c(cc1C)C(C)(C)CCC2(C)C  IC50 (rep main protease; enzyme activity in cells): 20 µM
COC(=O)C1=C(C)NC(C)=C(C(=O)OCCN2CCN(C(c3ccccc3)c3ccccc3)CC2)C1c1cccc([N+](=O)[O-])c1 (stereo not drawn)  IC50 (rep main protease; enzyme activity, luciferase): > 240 µM
Cc1nocc1C(=O)N1Cc2ccccc2[C@@H](CNC(=O)c2cncc3ccc(F)cc23)C1  IC50 (rep main protease; enzyme activity): 56.8 µM
[2H]C([2H])([2H])n1ncc2cc(/N=c3\[nH]c(=O)n(Cc4ncn(C)n4)c(=O)n3Cc3cc(F)c(F)cc3F)c(Cl)cc21  IC50 (rep main protease; enzyme activity, FRET): 3.53 µM
Cc1ccc(C(=O)Nc2ccc(S(=O)(=O)O)c3cc(S(=O)(=O)O)cc(S(=O)(=O)O)c23)cc1NC(=O)c1cccc(NC(=O)Nc2cccc(C(=O)Nc3cc(C(=O)Nc4ccc(S(=O)(=O)O)c5cc(S(=O)(=O)O)cc(S(=O)(=O)O)c45)ccc3C)c2)c1  IC50 (rep methyltransferase; enzyme activity): 105 µM
c1ccc([Se][Se]c2ccccc2)cc1  IC50 (rep main protease; enzyme activity, FRET): 1.33 µM
COc1ccc2nc(NC(=O)CSc3nc4ccccc4c4nnnn34)sc2c1  IC50 (rep methyltransferase; enzyme activity): 44.8 µM
CC(C)c1nc(CN(C)C(=O)N[C@@H](CCN2CCOCC2)C(=O)N[C@H](CC[C@H](Cc2ccccc2)NC(=O)OCc2cncs2)Cc2ccccc2)cs1  IC50 (rep main protease; enzyme activity, luciferase): > 240 µM
